PTEN del growth: growth suppression of PTEN-null HCT116, primary screen, cell-based, CellTiter-Glo. HCT116 PTEN-null viability, 60 h; active compounds read low. viability, % at 10 µM. hit rate 1.2% among 140,000. AID 827, 2007;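 active = viability at or below a set limit, 4 SD under the median of all tested compounds, cut at about 3.7% in these data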;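 also: PTEN knockout HCT116 line with beta catenin targeted HCT116 as companion control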
H69AR growth 86K: proliferation blockers of H69AR lung cancer cells, primary screen, cell-based, human, 86K library; H69AR lung tumor viability, ATP luminescence, 72 h; active compounds read low; viability, % at 10 µM; hit rate 6% among 85,000; AID 598, 2007;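 active = viability at or below 40%; inactive = viability above 40%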;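 also: multidrug resistant small cell line overexpressing MRP-1 efflux transporter; 100% = mean luminescence of untreated control wells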
Fibroblast inh: antiproliferative effect on LL 47 fibroblasts – human, LL 47 cells, CellTiter-Glo luminescence, primary screen; LL 47 human lung fibroblast viability, ATP luminescence; active compounds read low; viability, % at 10 µM; hit rate 1.1% among 85,000; AID 719, 2007;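 active = viability at or below 50% in the single dose screen; inactive = viability above 50%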;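 also: compound exposure lasted 72 h before the ATP readout; 100% = median luminescence of untreated cell-only wells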
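test system = LL 47 human lung fibroblasts | amount = 1,150 fibroblasts seeded per well | medium = 15% FBS in IMEM | times = overnight cell rest, 72 h compound treatment at 37 °C | measured by = CellTiter-Glo luminescence measuring cellular ATP | read-out = viability percentage against median untreated-cell control | benchmarks = cell-only wells, no compound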
HCT116 bCat-KO: primary screen for growth suppressors in beta-catenin knockout HCT116 cells (colon tumor, human); hit rate 1.5% among 140,000; viability, % at 10 µM; HCT116 beta-catenin knockout viability, CellTiter-Glo, 60 h; active compounds read low;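 active = viability at or under a set limit, the compound median less 4 SD, cut at about 6% in these data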;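 also: 0% = Hyamine 1622 control at 20 µM and 100% = untreated cell control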
HUVEC prolif 384: inhibitors of HUVEC proliferation, primary screen, cell-based, 384-well; CellTiter-Glo luminescence, 72 h; active compounds read low; AID 648, 2007; viability, % at 10 µM (by protocol); hit rate 1.1% among 86,000;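 active = viability at or below 30%; inactive = viability above 30%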;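 also: 100% = median luminescence of DMSO-only cell control wells on each plate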
* hit, by the source's call; x = no result given. This excerpt belongs to a sample that is enriched for hits.

SMILES	PTEN del growth	H69AR growth 86K	Fibroblast inh	HCT116 bCat-KO	HUVEC prolif 384
O=C(NC1CN2CCC1CC2)c1cc(Cl)c([N+](=O)[O-])c2nc[nH]c12 (configuration not stated)	0.6*	x	x	0.8*	x
CN1C[C@H](CNC(=O)OCc2ccccc2)C[C@@H]2c3cccc4c3c(cn4C)C[C@H]21	40.6	1.7*	75.5	31.8	3.9*
O=C1NC(=O)C2(Cc3ccccc3N3CCCC32)C(=O)N1c1ccccc1 (configuration not stated)	94.0	101.8	90.5	87.2	86.6
COC1=CCC2([N+](=O)[O-])CN(C)CC1([N+](=O)[O-])C2 (configuration not stated)	92.2	x	x	91.4	x
c1cc2n(c1)-c1c(ccc3c1OCO3)CNC2c1ccc2c(c1)OCO2 (configuration not stated)	69.1	x	x	64.1	x
CCC(CC)C1C(C#N)=C(N)Oc2c1c(=O)oc1ccccc21 (configuration not stated)	75.9	36.7*	88.1	79.5	87.3
CCN(CC)c1ccc(/C=N/c2sc3c(c2C#N)C2CCN3CC2)c(O)c1	44.3	x	x	44.0	x
COC(=O)[C@@H]1C[C@@]1(C)[C@@H](NP(=O)(c1ccccc1)c1ccccc1)c1ccccc1	86.3	x	x	88.8	x
CCn1c(O)c(C(c2ccccn2)c2c(O)n(CC)c(=S)[nH]c2=O)c(=O)[nH]c1=S	101.3	x	x	96.0	x
CC1CCC[C@H](O)CCCCCc2cc(O)cc(O)c2C(=O)O1 (some centres not stated)	93.4	x	x	104.6	x
CCC(=NCc1ccco1)c1c(O)n(C2CCCCC2)c(=O)[nH]c1=O	89.2	31.9*	99.3	88.0	102.0
CC1CCC/C=C/C2CC(O)CC2C(O)/C=C/C(=O)O1 (configuration not stated)	7.6	2.9*	11.4*	2.8*	8.3*
C[C@H]1CCC[C@@H](O)CCC/C=C/c2cc(O)cc(O)c2C(=O)O1	43.2	6.5*	69.5	46.7	34.3
O=C1NC(=O)C2(Cc3ccccc3N3CCOCC32)C(=O)N1c1ccccc1 (configuration not stated)	24.4	19.2*	94.0	28.1	72.4
CCCCCCCSc1cc(OC)c(CCN(C)C)cc1OC	1.3*	x	x	1.2*	x
O=C1C(=O)c2ccccc2-c2ccccc21	2.2*	x	x	1.7*	x
COC(=O)C(O)(c1c(C)[nH]c2ccccc12)C(F)(F)F (configuration not stated)	91.7	84.7	89.9	91.2	90.2
O=C1C(=O)c2cccc3cccc1c23	37.0	x	x	27.2	x
C#CCN1C(=O)C2(C(C#N)=C(N)OC(C)=C2C(=O)OCc2ccccc2)c2ccccc21 (configuration not stated)	41.7	29.9*	x	51.7	97.7
CCN(CC)S(=O)(=O)c1cc(NC(=O)C(C)N2CC=C(c3ccccc3)CC2)ccc1C (configuration not stated)	39.0	x	x	25.7	x
COc1ccccc1N=Cc1c(O)n(C)c(=O)n(C)c1=O	94.9	1.3*	93.3	92.0	97.4
CCOc1cc(C2C(C#N)=C(N)Oc3c2c(=O)oc2ccccc32)ccc1OC(=O)c1cccs1 (configuration not stated)	97.1	x	x	99.2	x
O=P(Nc1cccnc1)(Oc1ccccc1Cl)Oc1ccccc1Cl	93.9	x	x	85.8	x
CN1CCC(N(C)c2ncnc3ccc(Br)cc23)CC1	93.9	86.0	101.9	83.7	82.1
Nc1c2c(nc3sc4c(c13)CCCC4)CCCCC2	7.5	x	x	4.1*	x
SMILES	PTEN del growth	H69AR growth 86K	Fibroblast inh	HCT116 bCat-KO	HUVEC prolif 384
C[C@H]1CCC[C@H](O)CCCCCc2cc(O)cc(O)c2C(=O)O1	74.1	32.0*	85.2	71.0	46.8
CCOC(=O)c1c(-c2ccc(OC)cc2)oc2ccc(OC(=O)N(C)C)cc12	55.4	32.6*	103.1	57.7	71.8
CCn1nc(-c2ccccc2)nc2c(=O)n(C)c(=O)nc1-2	1.4*	x	x	0.7*	x
Cc1cc(C)n(CCOC(=O)C2C(C=C(Cl)Cl)C2(C)C)n1 (configuration not stated)	86.2	93.2	92.7	81.2	99.6
O=C(c1ccccc1)C(CN1CCCC1)c1ccccc1 (configuration not stated)	1.5*	x	x	1.8*	x
CC1(C)C[C@H]2C=C(C=O)[C@]3(C=O)C[C@]3(C)[C@H]2C1	1.8*	x	x	2.0*	x
CC(=NCc1cccnc1)c1c(O)n(-c2ccccc2C)c(=O)[nH]c1=O	85.5	89.8	98.7	93.0	103.5
O=c1[nH]c(=O)n(CCc2ccccc2)c(O)c1C=NCc1ccc2c(c1)OCO2	91.3	34.9*	80.0	101.9	71.5
COc1ccc(C2NCc3ccc4c(c3-n3cccc32)OCO4)cc1O (configuration not stated)	17.4	29.3*	51.9	11.9	43.4
O=C(NC(=C(Cl)Cl)P(=O)(c1ccccc1)c1ccccc1)c1ccccc1	92.2	x	x	85.1	x
CN1CSC(=S)N(C)C1	78.1	27.7*	98.7	79.4	102.2
Cc1nc2c(=O)n(C)c(=O)nc-2n(C)n1	1.5*	2.6*	2.5*	1.5*	5.6*
CN(C)c1ccc(C(=O)c2ccc(N(C)C)cc2)cc1	24.0	15.7*	55.0	19.2	41.1
Cc1cc(OCC(=O)Nc2c(C)n(C)n(-c3ccccc3)c2=O)c2c3c(c(=O)oc2c1)CCC3	x	87.3	107.7	x	99.7
Cn1c(O)c(/C=N/c2ccccn2)c(=O)n(C)c1=O	104.4	84.0	99.8	91.5	90.0
CN1/C(=C\C=C\C2=[N+](C)c3ccc4ccccc4c3C2(C)C)C(C)(C)c2ccccc21	0.1*	0.1*	1.6*	0.4*	2.0*
Cc1ccc2c(c1)N(N=O)CCC2	97.3	x	x	107.5	x
Cc1[nH]c2c(C(F)(F)F)cccc2c1CCN	16.1	17.7*	70.5	18.4	82.7
CN1/C(=C\C=Nc2ccccc2)C(C)(C)c2ccccc21	55.8	x	x	69.4	x
Cc1ccccc1NP(=O)(Oc1ccccc1F)Oc1ccccc1F	72.0	x	x	79.5	x
COc1ccc(Oc2cc(NC(=O)c3nn(C)cc3[N+](=O)[O-])cc([N+](=O)[O-])c2)cc1	1.4*	x	x	1.6*	x
O=C1NC(=O)C(=Cc2cn(CCOc3ccc4c(c3)OCO4)c3ccccc23)C(=O)N1	33.4	77.7	48.4*	66.7	52.7
COC(=O)C1CN(C#N)N(c2ccc(Cl)cc2)C12c1ccccc1-c1ccccc12 (configuration not stated)	1.0*	2.3*	2.1*	1.2*	2.4*
CCCCCSc1cc(OC)c(CCN)cc1OC	37.3	x	x	26.5	x
CC(=O)N1CN2CN(C1)CN(C(C)=O)C2	88.3	x	x	83.8	x
Cc1ccc(-c2nc(N(C)C3CCN(C)CC3)c3ccccc3n2)cc1	1.4*	2.7*	38.3*	1.4*	4.3*

Assay outcomes: PubChem, SRMLSC
